Hits are enriched below; roughly 4.3% of the tested compounds scored in any of these assays.
Yeast growth inh: yeast BB579 growth reduction in restrictive medium | 0.51% of 140,000 active | AID 804 | inhibition, % at 10 µM | S. cerevisiae BB579 growth, OD615, 48 h;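 active means inhibition above a set limit, 3 SD over the mean compound inhibition, cut at about 44% in these data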
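Test system: Saccharomyces cerevisiae DeaD strain BB579, replicative lifespan model yeast | Buffer or medium: Restrictive CSMM-D medium | Doses: One dose, 10 µM compound with 0.25% DMSO | Incubation: 48 h exposure, 30 °C | Detection: Culture absorbance at 615 nm | Control set: Amphotericin B at 10 µg/mL as positive control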
RAM inhibit: yeast RAM network inhibition | inhibition, % at 50 µM | 1.8% of 190,000 active | S. cerevisiae dse1pr::URA3 reporter, 5-FOA growth OD615, 2 d; analog-sensitive cbk1-as2 kinase mutant strain | AID 868;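 active means inhibition above a set limit, 3 SD over mean compound inhibition, cut at about 8.4% in these data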;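 further: 0% = DMSO-only wells with no growth and 100% = 10 µM 1-NA-PP1 full growth; inhibition rescues growth on 5-FOA so higher OD means more RAM inhibition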
WT yeast gro inh: growth inhibition of WT yeast, mitochondrial fusion screen | mitochondrial fusion phenotypic screen, WT strain | inhibition, % at 10 µM | 2.1% of 190,000 active; in the data active means inhibition above about 58%; tested in S. cerevisiae
Yeast life ext: extends the lifespan of yeast; inhibition of the nicotinamide effect, % at 10 µM; S. cerevisiae growth with nicotinamide, OD615; deaD strain in restrictive glucose medium; 0.68% of 130,000 active;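 active means inhibition above a set limit, placed 3 SD over the median of all compounds, cut at about 26% in these data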;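 further: 0% = nicotinamide-treated wells and 100% = cells grown without nicotinamide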
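assay system = DeaD-strain S. cerevisiae | measured by = absorbance at 615 nm | probe or stimulus = nicotinamide 1.5 mM | buffer or medium = CSMM-D glucose medium, restrictive | times = 48 h at 30 °C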
An asterisk follows results filed as active; · = no result shown.

SMILES	Yeast growth inh	RAM inhibit	WT yeast gro inh	Yeast life ext
O=C(COc1ccccc1F)N1c2ccccc2CCc2ccccc21	-6.2	2.7	-18.6	0.6
CC(c1ccccc1)N1CCc2[nH]c(=S)[nH]c(=O)c2C1 (centres undefined)	·	-0.5	-2.7	·
O=C(c1cc(COc2ccc(F)cc2Cl)on1)N1CCc2ccccc2C1	·	10.4*	4.8	·
CCOC(=O)c1c(-c2ccccc2)csc1NC(=O)CCN1CCOCC1	22.2	0.4	56.6	-7.9
O=C(c1c(O)c2ccccc2oc1=O)C1CCCCC1	-3.9	-0.5	10.6	28.7*
CC1CCc2c(sc3nc(CN4CCOCC4)nc(N4CCc5ccccc5C4)c23)C1 (centres undefined)	-41.2	0.9	23.4	3.5
Cc1ccc(NC(=O)C(OC(=O)c2ccccc2Cl)c2ccccc2)cc1Cl (centres undefined)	-35.7	8.9*	20.7	6.2
COc1ccc(-c2csc(NC(=O)c3ccccc3NS(=O)(=O)c3ccc(F)c(F)c3)n2)cc1	·	8.4	87.3*	·
COc1ccc(CCNC(=S)Nc2cccc(C)c2C)cc1	-35.0	-0.2	56.3	0.0
N/N=c1\sc2ccccc2n1-c1ccccc1	-44.5	0.3	29.1	-11.0
N#Cc1ccccc1Sc1ccccc1C(=O)Nc1ccc(Br)cc1	-26.9	5.9	76.6*	-7.7
Cc1ccc(-n2c(C)cc(C(=O)NS(=O)(=O)c3ccc(C)cc3)c2C)cc1	-27.9	8.6*	-28.9	15.2
Cc1cc(C)n2c(=O)c3ccc(Cl)cc3nc2c1C#N	·	-0.4	53.2	·
COc1ccc(C2c3c(ncn(Cc4ccco4)c3=N)Oc3ccc4ccccc4c32)cc1 (centres undefined)	-26.6	0.7	64.1*	-1.5
COCc1cc(C)nc(Oc2ccccc2)c1C#N	·	0.6	-10.9	·
COc1ccc(CCn2nnnc2C(CC(C)C)N2CCN(c3ncccn3)CC2)cc1OC (centres undefined)	-17.4	2.9	65.5*	-24.8
Cc1ccc(CN2CCN(/N=C/c3cccs3)CC2)cc1	-55.5	1.4	19.0	2.5
COc1c(/C=N/Nc2ccc([N+](=O)[O-])cc2[N+](=O)[O-])c(C)nn1-c1ccccc1	-38.5	3.2	33.3	36.7
S=C(NCc1ccco1)Nc1ccc(Cl)c(Cl)c1	-26.8	0.3	-2.4	-11.7
O=C(CSc1nnc(COc2ccccc2)o1)N1CCN(c2ccccc2)CC1	-64.0	3.2	-22.4	·
CC1=NN(c2ccccc2)C(=O)/C1=C\C=C1/N(C)c2ccccc2C1(C)C	9.5	-0.9	38.5	-8.0
O=C(/C=C/c1ccccc1)N1CCC(Cc2ccccc2)CC1	-33.1	2.2	3.2	-20.1
CCNC(=S)N(Cc1ccco1)Cc1cc2cc(OCC)ccc2[nH]c1=O	·	9.7*	5.0	·
O=C(CNC(=O)c1cccs1)c1ccc(F)cc1	-30.9	-0.5	-14.0	·
Cc1cccc(CN2CCc3c(OCC(=O)N4CCCc5ccccc54)cccc3C2=O)c1	-20.2	-1.0	3.2	0.6
SMILES	Yeast growth inh	RAM inhibit	WT yeast gro inh	Yeast life ext
O=S(=O)(c1cccs1)N1CCN(Cc2nc3ccccc3s2)CC1	-31.8	1.7	8.2	-10.8
CCOc1cc(C(=O)N/N=C/C2CC=CCC2)cc(OCC)c1OCC (centres undefined)	-9.9	1.2	-15.9	1.8
Clc1cccc(Cl)c1CSc1cc2c(nn1)-c1ccccc1CC2	-17.6	7.4	34.9	-5.5
Cc1ccc(/C=C2\C(=O)Nc3ccccc32)o1	60.3*	1.3	10.2	-6.7
CSc1nc(Cl)c(Cc2ccc(OCC(C)C)cc2)c(N2CCOCC2)n1	-19.1	8.6*	36.7	4.4
CCOCc1c(C(=O)NC2=Nc3ccccc3NC(CC)=C2C(=O)OCC)oc2ccccc12	·	10.3*	26.0	·
CNC(=S)/N=C/NOCc1ccc(Cl)cc1Cl	·	0.5	62.2*	·
COc1cnc(-c2ccccn2)nc1Oc1ccccc1Cl	-33.5	-0.3	60.6*	57.5
CCOc1ccc(NC(=O)Cn2nnc(C(=O)NCc3ccccc3OC)c2N)cc1	-60.0	9.9*	-8.3	-3.0
COCCn1c(SCC(=O)c2ccccc2)nc2ccccc2c1=O	·	9.8*	-0.4	·
COC(=O)c1cc(OC)c(OC)cc1NC(=S)Nc1cccc(C(C)=O)c1	-19.6	1.3	-11.8	39.6*
Clc1ccc(-c2nnc(COc3ncnc4sccc34)o2)cc1	-37.3	1.9	-5.6	33.1
COc1ccc(C2C3=C(CC(C)(C)CC3=O)Oc3ncn(Cc4ccco4)c(=N)c32)cc1 (centres undefined)	-79.6	0.7	0.2	2.1
Cc1ccc(NC(=O)c2ccccc2NS(=O)(=O)c2ccc(Cl)s2)cc1	6.7	0.3	81.6*	10.6
O=C(c1ccccc1)c1cc([N+](=O)[O-])ccc1N1CCOCC1	-39.1	0.9	-20.2	7.1
COc1cc2c(cc1NC(=O)Nc1ccccc1)oc1ccccc12	-31.4	2.0	69.2*	-6.9
S=C(NCCNCc1ccccc1)NC1CCCCC1	·	1.8	62.5*	·
O=C(NC1CCCCC1)C(=S)NCCc1ccccc1	·	5.0	0.5	·
COc1ccc2ccc3c(c2c1)N=C[C@]1(O3)N(C)c2ccccc2C1(C)C	-24.2	0.7	74.7*	-13.7
CCc1ccc(NC(=S)Nc2cccc3cnccc23)cc1	·	0.8	61.0*	·
COc1ccc(/C=C2\CCCc3c2nc2ccccc2c3C(=O)OCC(=O)c2c(N)n(C)c(=O)n(C)c2=O)cc1	-50.7	3.2	9.0	1.0
COc1ccccc1NC(=S)NNC(=O)c1ccccc1Br	-36.0	2.3	-7.6	-1.4
O=c1[nH]c2cc3c(cc2cc1CN(Cc1cccnc1)C(=S)NCc1ccco1)OCCO3	·	0.2	-4.4	·
C=CCn1c(=O)[nH]c2cc(C(=O)N3CCN(c4cccc(Cl)c4)CC3)ccc2c1=O	-21.3	4.0	2.3	-3.0
CC(=O)Nc1ccc(S(=O)(=O)Nc2ccc(C)c([N+](=O)[O-])c2)cc1	·	0.7	-1.8	·
SMILES	Yeast growth inh	RAM inhibit	WT yeast gro inh	Yeast life ext
NNC(=O)c1ccc(CSc2cccc3cccnc23)cc1	·	-0.4	11.1	·
COc1ccc(NC(=S)Nc2ccccc2)c(OC)c1	·	-0.5	-7.0	·
Cc1onc(-c2ccccc2Cl)c1C(=O)Nc1nnc(-c2ccc(Cl)cc2Cl)s1	-2.3	5.5	63.1*	-4.8
CN1CCN(c2nc(NCCOC34CC5CC(CC(C5)C3)C4)nc(OCC(F)(F)F)n2)CC1	11.9	-1.0	83.5*	-9.3
O=C(c1ccc(Cl)cc1)N1CCN(c2ccc(F)cc2)CC1	-47.6	-1.4	70.7*	·
O=C(C[n+]1ccccc1)Nc1ccccc1Br	·	1.9	-4.0	·
